This note sets out measurements from ChEMBL document CHEMBL4261600 (Eur J Med Chem, 2018).

For assay [1], the system named is Tyrosine-protein kinase ABL1 (Homo sapiens), P00519 [H396P]. Put plainly: Binding affinity to human non-phosphorylated ABL1 H396P mutant (S229 to K512 residues) expressed in mammalian expression system assessed as remaining unbound target protein level at 1000 nM by Kinomescan method relative to control. Put shortly:
(§1)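 KINOMEscan competition-binding profiling across the panel of 468 kinases and mutants, with inhibitor tested at 1 μM. Binding is expressed as percent of control, with DMSO as the reference control.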

For assay [2] the test system is unchanged. Put plainly: Binding affinity to human phosphorylated ABL1 H396P mutant (S229 to K512 residues) expressed in mammalian expression system assessed as remaining unbound target protein level at 1000 nM by Kinomescan method relative to control. The method, boiled down:
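Single-point competition binding screen across a panel of 468 kinases and mutants, with the inhibitor at 1 μM. Binding is read out as percent of a DMSO control, and targets below 1 percent control were classed as strong binders.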

The target of assay [3] is Calcium/calmodulin-dependent protein kinase type 1B (Homo sapiens) (UniProt Q6P2M8). Nature of the assay: Binding affinity to wild-type human partial length CAMK1B (W9 to A311 residues) expressed in mammalian expression system assessed as remaining unbound target protein level at 1000 nM by Kinomescan method relative to control. Put shortly: (§2)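 Profiled in a KINOMEscan binding panel with the inhibitor at a single concentration of 1 μM. Binding to each kinase was read out as percent of control, relative to a DMSO control. Strong binders were defined as those with a percent control value below 1.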

Assay [4] deals with Calcium/calmodulin-dependent protein kinase type 1D (Homo sapiens) (UniProt Q8IU85). Put plainly: Binding affinity to wild-type human partial length CAMK1D (M1 to K299 residues) expressed in bacterial expression system assessed as remaining unbound target protein level at 1000 nM by Kinomescan method relative to control. The method, boiled down:
as §2

Assay [5] has as its target Cyclin-dependent kinase 4 (Homo sapiens) (UniProt P11802). Put plainly: Binding affinity to wild-type human full length CDK4 (M1 to E303 residues) expressed in mammalian expression system assessed as remaining unbound target protein level at 1000 nM by Kinomescan method relative to control. Put shortly: (§3)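 KINOMEscan competitive binding profile at 1 μM inhibitor. Remaining target binding reported as percent of DMSO control.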

For assay [6], the target named is Dual specificity protein kinase CLK1 (Homo sapiens) (UniProt P49759). Nature of the assay: Binding affinity to wild-type human full length CLK1 (M1 to I484 residues) expressed in bacterial expression system assessed as remaining unbound target protein level at 1000 nM by Kinomescan method relative to control. Put shortly:
as §3

In assay [7] the target is Tyrosine-protein kinase FRK (Homo sapiens) (UniProt P42685). Put plainly: Binding affinity to wild-type human partial length FRK (A215 to F503 residues) expressed in bacterial expression system assessed as remaining unbound target protein level at 1000 nM by Kinomescan method relative to control.
In assay [8] the target is Insulin-like growth factor 1 receptor (Homo sapiens) (UniProt P08069). Nature of the assay: Binding affinity to wild-type human partial length IGF1R (L972 to D1294 residues) expressed in bacterial expression system assessed as remaining unbound target protein level at 1000 nM by Kinomescan method relative to control.
For assay [9], the system named is Mast/stem cell growth factor receptor Kit (Homo sapiens), P10721 [V559D,T670I]. Nature of the assay: Binding affinity to human partial length KIT V559D/T670I double mutant (Y545 to D952 residues) expressed in bacterial expression system assessed as remaining unbound target protein level at 1000 nM by Kinomescan method relative to control. The method, boiled down: as §1

The target in assay [10] is Serine/threonine-protein kinase 10 (Homo sapiens) (UniProt O94804). Put plainly: Binding affinity to wild-type human partial length LOK (E16 to V314 residues) expressed in bacterial expression system assessed as remaining unbound target protein level at 1000 nM by Kinomescan method relative to control.
Assay [11] concerns Hepatocyte growth factor receptor (Homo sapiens), P08581 [M1250T]. Nature of the assay: Binding affinity to human partial length MET M1250T mutant (D1010 to S1367 residues) expressed in bacterial expression system assessed as remaining unbound target protein level at 1000 nM by Kinomescan method relative to control. The method, boiled down: as §1
Assay [12] deals with Misshapen-like kinase 1 (Homo sapiens) (UniProt Q8N4C8). Put plainly: Binding affinity to wild-type human partial length MINK (M1 to K312 residues) expressed in mammalian expression system assessed as remaining unbound target protein level at 1000 nM by Kinomescan method relative to control.
The test system of assay [13] is Phosphatidylinositol 4,5-bisphosphate 3-kinase catalytic subunit alpha isoform (Homo sapiens), P42336 [M1043I]. Nature of the assay: Binding affinity to human partial length PIK3CA M1043I mutant (R108 to N1068 residues) expressed in mammalian expression system assessed as remaining unbound target protein level at 1000 nM by Kinomescan method relative to control. Put shortly:
as §1

For assay [14], the target named is Phosphatidylinositol 4-phosphate 5-kinase type-1 alpha (Homo sapiens) (UniProt Q99755). Nature of the assay: Binding affinity to wild-type human full length PIP5K1A (M1 to H562 residues) expressed in bacterial expression system assessed as remaining unbound target protein level at 1000 nM by Kinomescan method relative to control. The method, boiled down: as §2

In assay [15] the target is Proto-oncogene tyrosine-protein kinase receptor Ret (Homo sapiens) (UniProt P07949). Put plainly: Binding affinity to wild-type human partial length RET (E713 to D1014 residues) expressed in bacterial expression system assessed as remaining unbound target protein level at 1000 nM by Kinomescan method relative to control.
Assay [16] deals with Uncharacterized serine/threonine-protein kinase SBK3 (Homo sapiens) (UniProt P0C264). Put plainly: Binding affinity to wild-type human partial length SgK110 (L22 to R329 residues) expressed in bacterial expression system assessed as remaining unbound target protein level at 1000 nM by Kinomescan method relative to control.
Assay [17] addresses Serine/threonine-protein kinase SIK1 (Homo sapiens) (UniProt P57059). Nature of the assay: Binding affinity to wild-type human partial length SIK (M1 to Y304 residues) expressed in bacterial expression system assessed as remaining unbound target protein level at 1000 nM by Kinomescan method relative to control.
The target of assay [18] is Serine/threonine-protein kinase 36 (Homo sapiens) (UniProt Q9NRP7). Put plainly: Binding affinity to wild-type human partial length STK36 (M1 to T271 residues) expressed in bacterial expression system assessed as remaining unbound target protein level at 1000 nM by Kinomescan method relative to control.
Assay [19] addresses Tyrosine-protein kinase Tec (Homo sapiens) (UniProt P42680). Nature of the assay: Binding affinity to wild-type human partial length TEC (L341 to D620 residues) expressed in bacterial expression system assessed as remaining unbound target protein level at 1000 nM by Kinomescan method relative to control.
The target of assay [20] is High affinity nerve growth factor receptor (Homo sapiens) (UniProt P04629). Nature of the assay: Binding affinity to wild-type human partial length TRKA (G475 to G790 residues) expressed in mammalian expression system assessed as remaining unbound target protein level at 1000 nM by Kinomescan method relative to control.
For a further assay, the species on record is Homo sapiens. Put plainly: Selectivity ratio of IC50 for recombinant full length His/GST-tagged human CDK5/p25 to IC50 for recombinant full length His-tagged human CDK9/CyclinT1.

Sequence of Calcium/calmodulin-dependent protein kinase type 1B (Homo sapiens) (Q6P2M8 whole entry, the tested form may be a part): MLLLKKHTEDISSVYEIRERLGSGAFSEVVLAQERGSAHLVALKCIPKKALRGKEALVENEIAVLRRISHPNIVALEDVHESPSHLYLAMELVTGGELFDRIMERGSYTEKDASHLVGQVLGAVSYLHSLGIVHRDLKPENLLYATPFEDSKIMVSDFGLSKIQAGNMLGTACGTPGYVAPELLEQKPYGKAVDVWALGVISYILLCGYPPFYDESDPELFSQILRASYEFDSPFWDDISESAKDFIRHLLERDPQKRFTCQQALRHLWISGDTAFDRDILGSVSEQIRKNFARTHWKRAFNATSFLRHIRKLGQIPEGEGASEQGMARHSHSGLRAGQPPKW
Sequence of Misshapen-like kinase 1 (Homo sapiens) (Q8N4C8 whole entry, looked up, the tested form may be a part, canonical isoform): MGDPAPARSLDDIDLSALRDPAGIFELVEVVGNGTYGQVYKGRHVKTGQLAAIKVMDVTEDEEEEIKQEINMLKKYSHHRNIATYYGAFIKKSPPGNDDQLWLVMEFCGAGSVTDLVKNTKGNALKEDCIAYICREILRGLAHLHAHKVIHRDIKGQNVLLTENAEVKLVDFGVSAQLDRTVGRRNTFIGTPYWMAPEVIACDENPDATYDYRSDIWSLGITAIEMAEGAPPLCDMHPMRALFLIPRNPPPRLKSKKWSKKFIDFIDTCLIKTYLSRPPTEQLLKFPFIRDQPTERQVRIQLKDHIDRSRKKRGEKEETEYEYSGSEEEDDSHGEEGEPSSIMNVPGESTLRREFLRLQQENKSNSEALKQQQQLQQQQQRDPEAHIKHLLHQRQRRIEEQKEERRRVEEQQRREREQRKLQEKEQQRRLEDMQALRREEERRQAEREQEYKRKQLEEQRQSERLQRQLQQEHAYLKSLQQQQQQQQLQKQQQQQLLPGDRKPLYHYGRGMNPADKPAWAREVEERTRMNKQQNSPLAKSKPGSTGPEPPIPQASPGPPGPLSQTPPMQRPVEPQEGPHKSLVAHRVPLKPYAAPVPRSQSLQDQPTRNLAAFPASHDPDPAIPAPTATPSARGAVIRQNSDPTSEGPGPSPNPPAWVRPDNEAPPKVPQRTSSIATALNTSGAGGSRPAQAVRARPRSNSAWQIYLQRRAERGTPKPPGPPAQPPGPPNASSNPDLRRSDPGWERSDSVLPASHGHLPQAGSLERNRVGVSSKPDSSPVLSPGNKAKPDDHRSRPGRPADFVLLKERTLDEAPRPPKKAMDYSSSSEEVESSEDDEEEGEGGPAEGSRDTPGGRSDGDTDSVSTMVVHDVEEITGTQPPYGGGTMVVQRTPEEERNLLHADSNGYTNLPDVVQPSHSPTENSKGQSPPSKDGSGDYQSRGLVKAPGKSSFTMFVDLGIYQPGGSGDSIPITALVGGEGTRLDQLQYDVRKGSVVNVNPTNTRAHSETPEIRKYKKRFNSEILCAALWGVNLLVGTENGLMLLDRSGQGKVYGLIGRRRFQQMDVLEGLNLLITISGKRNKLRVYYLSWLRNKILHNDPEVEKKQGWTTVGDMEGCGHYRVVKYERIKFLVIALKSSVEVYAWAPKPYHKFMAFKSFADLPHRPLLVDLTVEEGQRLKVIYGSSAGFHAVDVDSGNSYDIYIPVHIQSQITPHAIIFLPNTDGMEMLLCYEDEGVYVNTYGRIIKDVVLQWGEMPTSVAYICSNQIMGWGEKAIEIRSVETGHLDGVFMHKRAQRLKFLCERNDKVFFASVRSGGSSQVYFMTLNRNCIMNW
Sequence of Cyclin-dependent kinase 4 (Homo sapiens) (P11802 whole entry, the tested form may be a part): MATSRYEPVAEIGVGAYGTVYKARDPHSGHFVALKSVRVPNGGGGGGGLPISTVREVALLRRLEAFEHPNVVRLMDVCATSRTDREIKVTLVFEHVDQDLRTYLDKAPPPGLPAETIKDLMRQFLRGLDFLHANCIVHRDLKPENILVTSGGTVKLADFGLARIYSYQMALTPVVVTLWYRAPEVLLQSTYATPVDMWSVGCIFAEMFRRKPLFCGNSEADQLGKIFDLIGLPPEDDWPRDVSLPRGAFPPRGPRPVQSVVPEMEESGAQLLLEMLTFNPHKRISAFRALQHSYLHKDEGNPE
Sequence of Serine/threonine-protein kinase 36 (Homo sapiens) (Q9NRP7 whole entry, the tested form may be a part): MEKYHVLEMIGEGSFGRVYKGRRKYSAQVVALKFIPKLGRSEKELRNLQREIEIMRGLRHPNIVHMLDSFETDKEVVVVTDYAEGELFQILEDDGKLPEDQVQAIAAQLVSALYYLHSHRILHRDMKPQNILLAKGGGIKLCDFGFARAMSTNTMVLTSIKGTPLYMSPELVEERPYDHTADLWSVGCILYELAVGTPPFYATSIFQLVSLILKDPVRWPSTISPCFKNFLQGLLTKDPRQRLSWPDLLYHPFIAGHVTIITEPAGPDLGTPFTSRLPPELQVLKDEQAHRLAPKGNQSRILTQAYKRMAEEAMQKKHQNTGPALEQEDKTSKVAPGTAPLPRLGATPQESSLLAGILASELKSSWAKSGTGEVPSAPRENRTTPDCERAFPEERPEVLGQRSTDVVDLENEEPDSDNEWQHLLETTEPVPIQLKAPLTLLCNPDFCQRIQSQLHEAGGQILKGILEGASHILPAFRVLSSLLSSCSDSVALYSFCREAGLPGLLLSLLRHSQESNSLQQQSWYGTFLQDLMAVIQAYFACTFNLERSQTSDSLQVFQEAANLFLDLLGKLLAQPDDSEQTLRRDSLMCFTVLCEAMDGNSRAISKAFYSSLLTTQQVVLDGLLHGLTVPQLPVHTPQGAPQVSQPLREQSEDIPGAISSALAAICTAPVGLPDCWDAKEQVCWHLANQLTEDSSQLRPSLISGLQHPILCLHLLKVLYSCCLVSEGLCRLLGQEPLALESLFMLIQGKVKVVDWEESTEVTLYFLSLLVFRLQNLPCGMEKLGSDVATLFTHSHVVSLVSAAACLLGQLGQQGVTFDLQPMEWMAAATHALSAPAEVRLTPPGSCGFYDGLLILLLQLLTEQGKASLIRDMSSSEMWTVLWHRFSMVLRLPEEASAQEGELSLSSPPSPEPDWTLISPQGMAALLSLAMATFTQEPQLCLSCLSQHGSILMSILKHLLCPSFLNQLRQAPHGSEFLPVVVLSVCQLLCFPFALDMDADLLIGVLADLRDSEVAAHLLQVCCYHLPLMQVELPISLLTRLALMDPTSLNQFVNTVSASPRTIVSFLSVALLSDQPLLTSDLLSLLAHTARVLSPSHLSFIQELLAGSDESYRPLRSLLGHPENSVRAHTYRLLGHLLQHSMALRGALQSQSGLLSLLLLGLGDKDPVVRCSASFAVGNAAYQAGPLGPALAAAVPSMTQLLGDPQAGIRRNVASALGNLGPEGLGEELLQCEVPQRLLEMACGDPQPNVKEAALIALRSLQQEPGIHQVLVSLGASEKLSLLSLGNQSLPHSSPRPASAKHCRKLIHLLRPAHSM
Sequence of Serine/threonine-protein kinase SIK1 (Homo sapiens) (P57059 whole entry, the tested form may be a part): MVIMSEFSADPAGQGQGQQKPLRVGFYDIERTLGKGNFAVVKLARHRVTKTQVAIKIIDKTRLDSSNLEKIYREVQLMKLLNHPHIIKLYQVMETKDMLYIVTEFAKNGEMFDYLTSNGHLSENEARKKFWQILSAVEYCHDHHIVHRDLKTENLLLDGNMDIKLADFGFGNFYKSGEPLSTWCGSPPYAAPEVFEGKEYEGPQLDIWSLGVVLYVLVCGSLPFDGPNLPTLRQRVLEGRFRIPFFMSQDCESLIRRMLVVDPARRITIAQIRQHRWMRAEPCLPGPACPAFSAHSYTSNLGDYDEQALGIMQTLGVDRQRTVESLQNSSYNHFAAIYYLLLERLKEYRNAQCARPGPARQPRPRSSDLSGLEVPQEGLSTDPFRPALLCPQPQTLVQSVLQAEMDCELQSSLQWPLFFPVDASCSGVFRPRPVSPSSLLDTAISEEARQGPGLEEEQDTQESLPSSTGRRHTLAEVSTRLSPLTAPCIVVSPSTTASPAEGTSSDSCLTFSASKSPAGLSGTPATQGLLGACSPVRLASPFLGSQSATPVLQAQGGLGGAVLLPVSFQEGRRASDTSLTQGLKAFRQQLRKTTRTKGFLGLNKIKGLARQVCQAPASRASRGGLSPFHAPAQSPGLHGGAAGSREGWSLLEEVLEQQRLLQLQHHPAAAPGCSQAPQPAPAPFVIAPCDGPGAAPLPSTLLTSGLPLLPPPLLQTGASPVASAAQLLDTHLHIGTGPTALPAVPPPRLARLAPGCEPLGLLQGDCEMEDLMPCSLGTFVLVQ
Sequence of Calcium/calmodulin-dependent protein kinase type 1D (Homo sapiens) (Q8IU85 whole entry, looked up, the tested form may be a part): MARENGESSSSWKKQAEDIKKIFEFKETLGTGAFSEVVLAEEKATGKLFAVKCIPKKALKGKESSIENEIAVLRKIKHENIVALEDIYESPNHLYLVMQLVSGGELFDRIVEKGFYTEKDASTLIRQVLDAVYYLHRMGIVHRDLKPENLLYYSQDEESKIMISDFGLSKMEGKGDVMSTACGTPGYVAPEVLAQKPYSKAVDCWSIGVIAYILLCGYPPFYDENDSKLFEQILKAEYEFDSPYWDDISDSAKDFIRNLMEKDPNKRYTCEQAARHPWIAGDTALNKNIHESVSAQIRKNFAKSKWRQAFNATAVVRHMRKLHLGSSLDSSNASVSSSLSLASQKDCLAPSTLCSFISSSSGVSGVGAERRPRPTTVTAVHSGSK
Sequence of Phosphatidylinositol 4-phosphate 5-kinase type-1 alpha (Homo sapiens) (Q99755 whole entry, the tested form may be a part): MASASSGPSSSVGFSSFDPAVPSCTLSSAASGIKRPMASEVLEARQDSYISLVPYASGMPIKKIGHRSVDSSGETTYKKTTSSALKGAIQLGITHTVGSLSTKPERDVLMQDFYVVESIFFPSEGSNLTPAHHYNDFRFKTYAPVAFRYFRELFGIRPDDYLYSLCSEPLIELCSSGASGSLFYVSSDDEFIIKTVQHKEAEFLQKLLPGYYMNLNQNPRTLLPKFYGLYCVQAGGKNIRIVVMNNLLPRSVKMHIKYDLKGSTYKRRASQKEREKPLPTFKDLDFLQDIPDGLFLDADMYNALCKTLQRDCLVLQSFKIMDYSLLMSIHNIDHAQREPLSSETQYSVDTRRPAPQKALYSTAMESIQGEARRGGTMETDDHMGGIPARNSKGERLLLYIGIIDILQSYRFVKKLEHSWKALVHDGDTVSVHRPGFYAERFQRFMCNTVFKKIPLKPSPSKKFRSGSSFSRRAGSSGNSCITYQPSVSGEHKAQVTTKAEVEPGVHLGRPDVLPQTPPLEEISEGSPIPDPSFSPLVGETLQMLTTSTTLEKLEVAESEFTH

Consider `COCCN[C@H]1CC[C@H](Nc2cc(-c3csc(NCC4(C#N)CCOCC4)n3)c(Cl)cn2)CC1`, for which the Activity in [1] was determined as 75%; in assay [2], 95%; in [3] it was 97%; in [4] it was 100%; in assay [5], 93%; in assay [6], 18%. The Activity in assay [7] was found to be 96%; in assay [8], 92%; in [9] it was 89%; in assay [10], 100%; in [11] it was 100%; in assay [12] it was 92%. The Activity in [13] is 95%; in assay [14], 100%; in assay [15], 100%; in assay [16], 89%; in assay [17], 93%; in [18], 83%. Moreover, the Activity in assay [19] came out at 92%; in [20] it was 71%. In addition, in the assay listed under Homo sapiens, the Ratio IC50 was over 1000.
